Results published in ChEMBL document CHEMBL1139423, “Stress-driven discovery of metabolites from the phytopathogenic fungus Leptosphaeria maculans: structure and activity of leptomaculins A-E” (2008).
Active and inactive are the calls of the source. The rule behind the calls is not given here.

Key:
[1] = tested on: Brassica juncea; experiment: Stress inducing elicitor activity in Brassica juncea cv. Cutlass assessed as induction of rutalexin production at 0.5 mM; type: functional, organism-based
Procedure, shortened: (§1)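 Test solutions applied to leaves of whole plants (B. juncea cv. Cutlass, B. napus cv. Westar) grown in a growth chamber at 24 ± 2 °C with 16 h light / 8 h dark; plants then incubated in a growth cabinet. Leaf extracts analysed by HPLC-DAD for phytoalexins and indolyl stress metabolites against controls treated with MeOH/H2O (1:1). Run in triplicate, at least twice.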

[2] = tested on: Brassica juncea; experiment: Stress inducing elicitor activity in Brassica juncea cv. Cutlass assessed as increase in 1-methoxyindolyl-3-acetonitrile levels relative to control; type: functional; procedure, shortened: as §1
[3] = tested on: Brassica juncea; experiment: Stress inducing elicitor activity in Brassica juncea cv. Cutlass assessed as induction of cyclobrassinin production at 1 mM; type: functional, organism-based; procedure, shortened: as §1
[4] = tested on: Brassica napus; experiment: Stress inducing elicitor activity in Brassica napus cv. Wester assessed as induction of spirobrassinin production at 1 mM; type: functional, organism-based; procedure, shortened: as §1
[5] = tested on: Brassica juncea; experiment: Stress inducing elicitor activity in Brassica juncea cv. Cutlass assessed as induction of rutalexin production at 1 mM; type: functional, organism-based; procedure, shortened: as §1
[6] = tested on: Brassica napus; experiment: Stress inducing elicitor activity in Brassica napus cv. Wester assessed as increase in indolyl-3-acetonitrile levels relative to control; type: functional; procedure, shortened: as §1
[7] = tested on: Brassica juncea; experiment: Stress inducing elicitor activity in Brassica juncea cv. Cutlass assessed as induction of brassilexin production at 0.5 mM; type: functional, organism-based; procedure, shortened: as §1
[8] = tested on: Brassica napus; experiment: Stress inducing elicitor activity in Brassica napus cv. Wester assessed as induction of spirobrassinin production at 0.5 mM; type: functional, organism-based; procedure, shortened: as §1
[9] = tested on: Brassica juncea; experiment: Stress inducing elicitor activity in Brassica juncea cv. Cutlass assessed as induction of spirobrassinin production at 1 mM; type: functional, organism-based; procedure, shortened: as §1
[10] = tested on: Brassica juncea; experiment: Stress inducing elicitor activity in Brassica juncea cv. Cutlass assessed as induction of brassilexin production at 1 mM; type: functional, organism-based; procedure, shortened: as §1
[11] = tested on: Brassica juncea; experiment: Stress inducing elicitor activity in Brassica juncea cv. Cutlass assessed as induction of spirobrassinin production at 0.5 mM; type: functional, organism-based; procedure, shortened: as §1
[12] = tested on: Brassica juncea; experiment: Stress inducing elicitor activity in Brassica juncea cv. Cutlass assessed as increase in indolyl-3-acetonitrile levels relative to control; type: functional; procedure, shortened: as §1
[13] = tested on: Brassica napus; experiment: Induction necrosis on leaves of Brassica napus cv. Wester at 0.5 mM; type: functional, organism-based
[14] = tested on: Brassica juncea; experiment: Induction necrosis on leaves of Brassica juncea cv. Cutlass at 0.5 mM; type: functional, organism-based
[15] = tested on: Brassica juncea; experiment: Stress inducing elicitor activity in Brassica juncea cv. Cutlass assessed as induction of cyclobrassinin production at 0.5 mM; type: functional, organism-based; procedure, shortened: as §1
[16] = tested on: Brassica napus; experiment: Stress inducing elicitor activity in Brassica napus cv. Wester assessed as increase in 1-methoxyindolyl-3-acetonitrile levels relative to control; type: functional; procedure, shortened: as §1
[17] = tested on: Brassica napus; experiment: Stress inducing elicitor activity in Brassica napus cv. Wester assessed as induction of phytoalexins production; type: functional, organism-based
Procedure, shortened: (§2)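 Test solutions applied to leaves of whole plants. Plants were grown in a growth chamber at 24 ± 2 °C on a 16 h light / 8 h dark cycle. Treated plants were incubated in a growth cabinet. Control leaves received MeOH/H2O (1:1). Elicitation was scored by HPLC-DAD of leaf extracts as phytoalexins absent from control plants. Assays were run in triplicate, at least twice.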

[18] = tested on: Brassica juncea; experiment: Stress inducing elicitor activity in Brassica juncea cv. Cutlass assessed as induction of phytoalexins production; type: functional, organism-based; procedure, shortened: as §2
[19] = tested on: Brassica juncea; experiment: Stress inducing elicitor activity in Brassica juncea cv. Cutlass; type: functional, organism-based; procedure, shortened: as §2
[20] = tested on: Brassica napus; experiment: Stress inducing elicitor activity in Brassica napus cv. Wester; type: functional, organism-based; procedure, shortened: as §2
[21] = tested on: Brassica juncea; experiment: Stress inducing elicitor activity in Brassica juncea cv. Cutlass as induction of spirobrassinin production at 1 mM; type: functional, organism-based; procedure, shortened: as §2

SMILES: CC(=O)O[C@H]1[C@]2(O)C[C@]34SS[C@](CO)(C(=O)N3[C@@H]2C[C@]12O[C@H](C)C(C)(C)C2=O)N(C)C4=O [SIRODESMIN PL]
- Activity [1]: Active
- fold change (FC) [2]: 8
- Activity [3]: Active
- Activity [4]: Active
- Activity [5]: Active
- fold change (FC) [6]: 8
- Activity [7]: Active
- Activity [8]: Active
- Activity [9]: Active
- Activity [10]: Active
- Activity [11]: Active
- fold change (FC) [12]: 8
- Activity [13]: Active
- Activity [14]: Active
- Activity [15]: Active
- fold change (FC) [16]: 8

SMILES: CC(C)=CCOc1ccc(C[C@@H]2NC(=O)[C@H](CO)NC2=O)cc1
- Activity [17]: inactive
- Activity [18]: inactive

SMILES: CC(=O)O[C@H]1[C@]2(O)C[C@]34S[C@](CO)(C(=O)N3[C@@H]2C[C@]12O[C@H](C)C(C)(C)C2=O)N(C)C4=O
- Activity [19]: inactive
- Activity [13]: Active
- Activity [14]: Active
- Activity [20]: inactive

SMILES: C/C=C1/NC(=O)[C@H](C(C)C)NC(=O)[C@@H](CC(C)C)NC(=O)[C@H](CC(C)C)OC(=O)[C@H](Cc2ccccc2)OC1=O
- Activity [17]: inactive
- Activity [18]: inactive

SMILES: C[C@H]1O[C@]2(C[C@H]3N4C(=O)[C@@]5(CO)SS[C@]4(C[C@@]3(O)[C@@H]2O)C(=O)N5C)C(=O)C1(C)C [DEACETYLSIRODESMIN PL]
- fold change (FC) [2]: 8
- Activity [4]: Active
- fold change (FC) [6]: 8
- Activity [21]: Active
- fold change (FC) [12]: 8
- Activity [13]: Active
- Activity [14]: Active
- fold change (FC) [16]: 8

SMILES: CC(=O)O[C@H]1[C@]2(O)C[C@]34SSSS[C@](CO)(C(=O)N3[C@@H]2C[C@]12O[C@H](C)C(C)(C)C2=O)N(C)C4=O
- Activity [19]: inactive
- Activity [20]: inactive

SMILES: CC(=O)O[C@H]1[C@]2(O)C[C@]34SSS[C@](CO)(C(=O)N3[C@@H]2C[C@]12O[C@H](C)C(C)(C)C2=O)N(C)C4=O
- Activity [19]: inactive
- Activity [20]: inactive
